Data as given in ChEMBL document CHEMBL1153373, “Effect of ring size on conformation and biological activity of cyclic cationic antimicrobial peptides” (J Med Chem, 2009).
Converted amounts (≈) assume the structure as drawn. Square brackets hold non-standard residues; d marks the D form. Peptide text beside a SMILES is read from it. Orn = NCCC[C@H](N)C(=O)O

Experiments:
[1] = Therapeutic index, ratio of hemolytic activity in human RBC to MIC for Streptococcus pneumoniae; settings: human red blood cells (RBC), read-out: TI
Streptococcus pneumoniae = experiment: Antimicrobial activity against Streptococcus pneumoniae after 24 hrs by standard microtiter dilution method; format: functional
Enterococcus faecalis = experiment: Antimicrobial activity against Enterococcus faecalis after 24 hrs by standard microtiter dilution method; format: functional
[2] = Therapeutic index, ratio of hemolytic activity in human RBC to MIC for Streptococcus mitis; settings: human red blood cells (RBC), read-out: TI
[3] = Therapeutic index, ratio of hemolytic activity in human RBC to MIC for Pseudomonas aeruginosa; settings: human red blood cells (RBC), read-out: TI
[4] = Toxicity in human RBC assessed as fold reduction in hemolytic activity at 100 ug/ml after 24 hrs relative to control; format: cell-based; settings: erythrocyte
Klebsiella pneumoniae = experiment: Antimicrobial activity against Klebsiella pneumoniae after 24 hrs by standard microtiter dilution method; format: functional
Cryptococcus neoformans = experiment: Antimicrobial activity against Cryptococcus neoformans after 24 hrs by standard microtiter dilution method; format: functional
How it was run: (§1)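 Fungal MICs were determined by standard microtitre dilution, taken as the lowest peptide concentration inhibiting growth after 24 h incubation at 37 °C.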

Streptococcus mitis = experiment: Antimicrobial activity against Streptococcus mitis after 24 hrs by standard microtiter dilution method; format: functional
[5] = test system: Stenotrophomonas maltophilia; experiment: Antimicrobial activity against Stenotrophomonas maltophilia after 24 hrs by standard microtiter dilution method; format: functional
[6] = test system: Staphylococcus epidermidis; experiment: Antimicrobial activity against Staphylococcus epidermidis after 24 hrs by standard microtiter dilution method; format: functional
[7] = Therapeutic index, ratio of hemolytic activity in human RBC to MIC for Corynebacterium jeikeium; settings: human red blood cells (RBC), read-out: TI
[8] = Therapeutic index, ratio of hemolytic activity in human RBC to MIC for Cryptococcus neoformans; settings: human red blood cells (RBC), read-out: TI
[9] = Therapeutic index, ratio of hemolytic activity in human RBC to MIC for Klebsiella pneumoniae; settings: human red blood cells (RBC), read-out: TI
[10] = Therapeutic index, ratio of hemolytic activity in human RBC to MIC for Staphylococcus aureus; settings: human red blood cells (RBC), read-out: TI
Serratia marcescens = experiment: Antimicrobial activity against Serratia marcescens after 24 hrs by standard microtiter dilution method; format: functional
[11] = Therapeutic index, ratio of hemolytic activity in human RBC to MIC for Acinetobacter calcoaceticus; settings: human red blood cells (RBC), read-out: TI
Streptococcus pyogenes = experiment: Antimicrobial activity against Streptococcus pyogenes after 24 hrs by standard microtiter dilution method; format: functional
[12] = Therapeutic index, ratio of hemolytic activity in human RBC to MIC for Candida albicans; settings: human red blood cells (RBC), read-out: TI
[13] = Toxicity in human RBC assessed as hemolytic activity at 100 ug/ml after 24 hrs relative to control; format: cell-based, Erythrocyte; settings: human red blood cells (RBC), read-out: Activity
How it was run: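 Human erythrocytes in saline were exposed to peptide at 100 µg/mL for 24 h at 37 °C. Result is expressed as percent hemolysis.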

Escherichia coli = experiment: Antimicrobial activity against Escherichia coli after 24 hrs by standard microtiter dilution method; format: functional
Corynebacterium jeikeium = experiment: Antimicrobial activity against Corynebacterium jeikeium after 24 hrs by standard microtiter dilution method; format: functional
[14] = Therapeutic index, ratio of hemolytic activity in human RBC to MIC for Enterobacter cloacae; settings: human red blood cells (RBC), read-out: TI
[15] = Therapeutic index, ratio of hemolytic activity in human RBC to MIC for Stenotrophomonas maltophilia; settings: human red blood cells (RBC), read-out: TI
Staphylococcus aureus = experiment: Antimicrobial activity against Staphylococcus aureus after 24 hrs by standard microtiter dilution method; format: functional
Enterobacter cloacae = experiment: Antimicrobial activity against Enterobacter cloacae after 24 hrs by standard microtiter dilution method; format: functional
[16] = Therapeutic index, ratio of hemolytic activity in human RBC to MIC for Escherichia coli; settings: human red blood cells (RBC), read-out: TI
[17] = Therapeutic index, ratio of hemolytic activity in human RBC to MIC for Enterococcus faecalis; settings: human red blood cells (RBC), read-out: TI
[18] = test system: Acinetobacter calcoaceticus; experiment: Antimicrobial activity against Acinetobacter calcoaceticus after 24 hrs by standard microtiter dilution method; format: functional
Pseudomonas aeruginosa = experiment: Antimicrobial activity against Pseudomonas aeruginosa after 24 hrs by standard microtiter dilution method; format: functional
[19] = Therapeutic index, ratio of hemolytic activity in human RBC to MIC for Streptococcus pyogenes; settings: human red blood cells (RBC), read-out: TI
[20] = Therapeutic index, ratio of hemolytic activity in human RBC to MIC for Staphylococcus epidermidis; settings: human red blood cells (RBC), read-out: TI
Candida albicans = experiment: Antimicrobial activity against Candida albicans after 24 hrs by standard microtiter dilution method; format: functional; how it was run: as §1
[21] = Therapeutic index, ratio of hemolytic activity in human RBC to MIC for Serratia marcescens; settings: human red blood cells (RBC), read-out: TI

Row | MIC (Klebsiella pneumoniae) [µg/mL] | MIC (Cryptococcus neoformans) [µg/mL] | SMILES | selectivity ratio [1] | MIC (Streptococcus pneumoniae) [µg/mL] | MIC (Enterococcus faecalis) [µg/mL] | selectivity ratio [2] | selectivity ratio [3] | Activity [4] | MIC (Streptococcus mitis) [µg/mL] | MIC [5] [µg/mL] | MIC [6] [µg/mL] | selectivity ratio [7] | selectivity ratio [8] | MIC (Serratia marcescens) [µg/mL] | MIC (Streptococcus pyogenes) [µg/mL] | selectivity ratio [12] | selectivity ratio [14] | selectivity ratio [15] | MIC (Staphylococcus aureus) [µg/mL] | MIC [18] [µg/mL] | other results
1 | 32 (≈ 26.6 µM) | 1 (≈ 0.832 µM) | CC(C)C[C@@H]1NC(=O)[C@H](CCCCN)NC(=O)[C@H](C(C)C)NC(=O)[C@@H]2CCCN2C(=O)[C@@H](Cc2ccc(O)cc2)NC(=O)[C@H](CC(C)C)NC(=O)[C@H](CCCCN)NC(=O)[C@H](C(C)C)NC(=O)[C@@H]2CCCN2C(=O)[C@@H](Cc2ccc(O)cc2)NC1=O (cyclo(KL[dY]PVKL[dY]PV)) | 100 | 1 (≈ 0.832 µM) | 2 (≈ 1.66 µM) | 100 | 1 | 1 | 1 (≈ 0.832 µM) | 16 (≈ 13.3 µM) | 2 (≈ 1.66 µM) | 100 | 100 | – | – | – | – | – | – | – | –
2 | 128 (≈ 76.6 µM) | 2 (≈ 1.2 µM) | CC(C)C[C@@H]1NC(=O)[C@H](CCCCN)NC(=O)[C@H](C(C)C)NC(=O)[C@@H]2CCCN2C(=O)[C@@H](Cc2ccc(O)cc2)NC(=O)[C@H](CC(C)C)NC(=O)[C@H](CCCCN)NC(=O)[C@H](C(C)C)NC(=O)[C@H](CCCCN)NC(=O)[C@H](CC(C)C)NC(=O)[C@@H]2CCCN2C(=O)[C@@H](Cc2ccc(O)cc2)NC(=O)[C@H](C(C)C)NC(=O)[C@H](CCCCN)NC1=O (cyclo(KLKV[dY]PLKVKL[dY]PV)) | – | – | – | – | 2 | 1 | – | – | – | – | – | 256 (≈ 153 µM) | 1 (≈ 0.599 µM) | 2 | – | 2 | 32 (≈ 19.2 µM) | 16 (≈ 9.58 µM) | MIC (Pseudomonas aeruginosa): 64 µg/mL (≈ 38.3 µM); MIC (Candida albicans): 64 µg/mL (≈ 38.3 µM)
3 | – | – | CC(C)C[C@@H]1NC(=O)[C@H](CCCCN)NC(=O)[C@H](C(C)C)NC(=O)[C@@H]2CCCN2C(=O)[C@@H](Cc2ccc(O)cc2)NC(=O)[C@H](CC(C)C)NC(=O)[C@H](CCCCN)NC(=O)[C@H](C(C)C)NC(=O)[C@H](CCCCN)NC(=O)[C@H](CC(C)C)NC(=O)[C@@H]2CCCN2C(=O)[C@@H](Cc2ccc(O)cc2)NC(=O)[C@H](CCCCN)NC1=O (cyclo(VKLK[dY]PLKVKL[dY]P)) | – | – | – | – | – | – | – | – | – | – | – | – | – | – | 4 | – | – | – | selectivity ratio [21]: 2

Row | SMILES | MIC (Klebsiella pneumoniae) [µg/mL] | MIC (Cryptococcus neoformans) [µg/mL] | selectivity ratio [1] | MIC (Streptococcus pneumoniae) [µg/mL] | MIC (Enterococcus faecalis) [µg/mL] | selectivity ratio [2] | selectivity ratio [3] | Activity [4] | MIC (Streptococcus mitis) [µg/mL] | MIC [5] [µg/mL] | MIC [6] [µg/mL] | selectivity ratio [7] | selectivity ratio [8] | MIC (Serratia marcescens) [µg/mL] | MIC (Streptococcus pyogenes) [µg/mL] | selectivity ratio [12] | selectivity ratio [14] | selectivity ratio [15] | MIC (Staphylococcus aureus) [µg/mL] | MIC [18] [µg/mL] | other results
4 | CC(C)C[C@@H]1NC(=O)[C@H](CCCN)NC(=O)[C@H](C(C)C)NC(=O)[C@@H]2CCCN2C(=O)[C@@H](Cc2ccccc2)NC(=O)[C@H](CC(C)C)NC(=O)[C@H](CCCN)NC(=O)[C@H](C(C)C)NC(=O)[C@@H]2CCCN2C(=O)[C@@H](Cc2ccccc2)NC1=O [GRAMICIDIN S] (cyclo(L[dF]PV[Orn]L[dF]PV[Orn])) | 16 (≈ 14 µM) | 1 (≈ 0.876 µM) | 100 | 1 (≈ 0.876 µM) | 2 (≈ 1.75 µM) | 200 | 3 | 1 | 0.5 (≈ 0.438 µM) | 8 (≈ 7.01 µM) | 2 (≈ 1.75 µM) | 25 | 100 | 256 (≈ 224 µM) | 0.5 (≈ 0.438 µM) | 12 | 3 | 12 | 2 (≈ 1.75 µM) | 8 (≈ 7.01 µM) | selectivity ratio [9]: 6; selectivity ratio [10]: 50; selectivity ratio [11]: 12; hemolysis at 24 h, 100 ug/ml [13]: 100%; MIC (Escherichia coli): 16 µg/mL (≈ 14 µM); MIC (Corynebacterium jeikeium): 4 µg/mL (≈ 3.5 µM); MIC (Enterobacter cloacae): 32 µg/mL (≈ 28 µM); selectivity ratio [16]: 6; selectivity ratio [17]: 50; MIC (Pseudomonas aeruginosa): 32 µg/mL (≈ 28 µM); selectivity ratio [19]: 200; selectivity ratio [20]: 50; MIC (Candida albicans): 8 µg/mL (≈ 7.01 µM); selectivity ratio [21]: 0.3
